Screens (PubChem BioAssay)
M5 PAM: potentiates acetylcholine response at human M5 receptor; P08912; CHO-K1 hM5, Fluo-8 calcium, ACh EC20 PAM; 0% = ACh EC20, 100% = ACh EC100; activation, % at 3 µM; hit rate 0.3% among 360,000; AID 624038;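 active means activation above the run cutoff, the mean activation of all test compounds plus 3 SD, cut at about 18% in these data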
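Test system: CHO-K1 hM5 cells / Doses: single-point, 3 µM nominal / Times: Post-acetylcholine fluorescence recording 140 s / Technique: Fluo-8 calcium fluorescence / Measure: Max/basal fluorescence ratio as % of EC20–EC100 ACh window / Benchmarks: low control EC20 acetylcholine (0%), high control EC100 acetylcholine (100%) / Replicates: one well per compound, no replicates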
M5 antag: antagonists of human muscarinic M5 receptor (CHRM5); P08912; CHO-hM5 cells, Fluo-8 calcium fluorescence, ACh EC80; inhibition, % at 3 µM; hit rate 0.59% among 360,000; AID 624040;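 active means inhibition above a per-plate cutoff, the mean of that plate's test compounds plus 3 SD, cut at about 27% in these data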;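 further: 0% = acetylcholine EC80 with DMSO and 100% = DMSO without agonist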
M4 antag: CHRM4 antagonism in calcium assay; P08173; CHO-hM4 cells, ACh EC80, Fluo-8 calcium fluorescence; inhibition, % at 3 µM; hit rate 0.73% among 360,000;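 active means inhibition above its plate's cutoff, the mean inhibition of sample wells plus 3 SD, cut at about 27% in these data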;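 further: 0% = acetylcholine EC80 with DMSO and 100% = DMSO without agonist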
Target sequence (P08173 whole entry, looked up): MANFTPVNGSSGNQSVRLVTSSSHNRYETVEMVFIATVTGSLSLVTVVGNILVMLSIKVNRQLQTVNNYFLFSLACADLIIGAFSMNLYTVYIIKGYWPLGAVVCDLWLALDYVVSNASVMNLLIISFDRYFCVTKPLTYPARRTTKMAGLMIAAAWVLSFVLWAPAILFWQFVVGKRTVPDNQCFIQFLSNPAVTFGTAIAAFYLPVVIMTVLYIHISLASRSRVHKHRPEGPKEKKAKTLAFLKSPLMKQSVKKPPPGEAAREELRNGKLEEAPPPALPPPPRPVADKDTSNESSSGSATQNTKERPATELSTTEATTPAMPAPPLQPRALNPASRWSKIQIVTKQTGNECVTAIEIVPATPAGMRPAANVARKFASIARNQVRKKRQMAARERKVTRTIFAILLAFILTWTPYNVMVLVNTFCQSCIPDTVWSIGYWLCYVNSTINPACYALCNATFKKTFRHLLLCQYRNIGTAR
CHRM4 agonist: agonists of human muscarinic M4 receptor (CHRM4); P08173; CHO-K1 hM4/Gqi5, Fluo-8 calcium fluorescence; vehicle 0%, full acetylcholine response 100%; activation, % at 3 µM; hit rate 0.14% among 360,000; AID 624127;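 active means activation above the run mean over all test wells plus 3 SD, cut at about 32% in these data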;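 further: peak over basal fluorescence ratio per well then scaled between controls; 0% = DMSO wells and 100% = acetylcholine at EC100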
CHRM4 PAM: positive allosteric modulators of human muscarinic M4 receptor; CHO-K1 hM4/Gqi5, Fluo-8 calcium fluorescence, ACh EC20; 0% = ACh EC20, 100% = maximal ACh; activation, % at 3 µM; hit rate 0.4% among 360,000; AID 624126;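 active means activation above its plate's cutoff, the mean activation of sample wells plus 3 SD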
CHRM5 agonist: CHRM5 agonism in calcium assay; activation, % at 3 µM; CHO-K1 hM5 cells, Fluo-8 calcium fluorescence; 0% DMSO wells, 100% maximal acetylcholine response; hit rate 0.19% among 360,000;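 active means activation above the run's mean over test compounds plus 3 SD, cut at about 23% in these data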;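 further: signal is peak over basal fluorescence ratio across the kinetic read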
Starred values were filed as active, the others as inactive. Hits are enriched below; roughly 1.9% of the tested compounds scored in any of these assays.

SMILES	M5 PAM	M5 antag	M4 antag	CHRM4 agonist	CHRM4 PAM	CHRM5 agonist
CCCCCCC(=O)NNC(=O)CC(=O)Nc1ccccc1C(=O)O	1	6	0	0	46*	3
CC1(Cc2ccccc2OC(F)(F)F)C(=O)Nc2c(Cl)ccc(Cl)c21 (stereo not given)	-6	0	3	-2	-3	-1
Cc1cc(NC(=O)Nc2ccccc2F)ccc1Br	-18	37*	13	13	-16	0
COc1ccc(OC)c(S(=O)(=O)N2CCCCCC2)c1	8	-7	6	0	10	-5
Cc1ccc(S(=O)(=O)C=CS(=O)(=O)c2ccc(C)cc2)cc1	-1	6	32*	7	-5	1
CC(=O)N1CCOC12CCN(Cc1ccccc1)CC2	0	8	0	0	-1	-1
COc1cccc(N2CC(C(=O)Nc3nnc(SCCC4OCCO4)s3)CC2=O)c1 (stereo not given)	-9	31*	-1	2	-1	-4
COc1ccc([C@@H]2CC=C(C(=O)O)[C@H](c3ccc(F)cc3)N2S(=O)(=O)c2ccccc2C)cc1	9	1	0	3	3	-1
COc1ccc(NC(=O)C[C@H]2C(=O)N(Cc3ccccc3)C[C@@H]2CSC)cc1	-6	11	2	2	-2	1
O=c1c2c(nc3nc(NCc4ccc(Cl)cc4)[nH]n13)CCC2	-6	-4	5	0	-9	-2
COc1ccc(-c2ccc(C(=O)NCc3ccc(F)c(F)c3)c3occc23)c(C)c1	-10	4	10	5	-3	-2
CC(Sc1nnc(-c2cccs2)n1-c1ccccc1)C(=O)NCc1ccco1 (stereo not given)	-3	-1	-4	2	-1	-4
CC1=NN(C(=S)Nc2ccccc2)C(C)(C)C1	19*	10	2	0	2	-3
CCN(CC)CCC(=O)N1c2ccccc2Sc2ccc(Cl)cc21	-19	99*	98*	1	-18	-1
CCN1/C(=C/c2ccc3ccccc3[n+]2CCCS(=O)(=O)[O-])C=Cc2cc(C)ccc21	-6	14	3	0	-1	-2
CC(C)c1ccc(CN2CCC(Oc3ccc(C(=O)N4CCCC4)cc3)CC2)cc1	-11	30*	31*	5	-14	-7
O=C(OCCCN1CCCC1)C1(c2ccccc2)CCCC1	-24	39*	63*	2	-31	-14
Cn1nc(C(F)(F)F)c(/C=N/OC(=O)c2ccccc2)c1SCc1ccc(Cl)cc1	-10	6	10	0	-18	-7
CCOc1ccccc1CNS(=O)(=O)c1ccc(-c2cnc(C3CC3)o2)cc1	-16	28*	28*	19	-11	3
CNC(=O)c1cc(C(=O)c2ccc(C(F)(F)F)cc2)c[nH]1	-6	5	43*	4	-16	2
COc1ccc(C(CNc2ncnc3sc(C)c(C)c23)N(C)C)cc1 (stereo not given)	-15	16	-9	4	-15	-7
Cc1ccc(-n2c(-c3ccco3)n[nH]c2=S)cc1	7	1	9	0	-2	0
O=C(NC1CCCCC1)C(c1ccc(C(F)(F)F)cc1)n1c(=O)c(-c2cc3ccccc3[nH]2)nc2ccccc21 (stereo not given)	5	-18	-10	2	1	4
CC(=O)OCCNc1cc(Sc2nc3ccccc3[nH]2)c2nonc2c1[N+](=O)[O-]	-6	20	41*	2	-5	-3
Cc1ccnc2nc(C(=O)NC3=NCCS3)nn12	-2	-6	-21	2	26*	-3
SMILES	M5 PAM	M5 antag	M4 antag	CHRM4 agonist	CHRM4 PAM	CHRM5 agonist
CC(=O)Oc1ccccc1/C=C/c1ccc2ccccc2[n+]1C	-17	32*	14	0	-14	-9
O=C1N[C@@H](Cc2c[nH]c3ccccc23)COC(=O)[C@@H](Cc2ccc(F)cc2)C/C=C\C[C@H]1CC(=O)N(CCO)Cc1ccccc1	-16	22	28*	11	5	1
Cn1c(SCc2ccc(Br)cc2)nc2ccccc2c1=O	-10	8	8	5	-6	1
COc1ccc(C(=O)N2CCC(C)(C(=O)NS(=O)(=O)C3CC3)C2)cc1 (stereo not given)	3	-3	-12	1	7	1
CCOC(=O)C1=C(C)N(c2ccccc2)C(=O)NC1c1cccc([N+](=O)[O-])c1 (stereo not given)	-18	39*	75*	1	-39	-5
O=C(c1ccc(Cl)cc1)C1CCCN(Cc2ccc(Oc3ncccn3)cc2)C1 (stereo not given)	-31	26	44*	7	-45	-18
CCn1c(CNc2ccccc2Cl)nnc1SCCN1CCCCC1	-7	1	33*	1	-19	-8
O=C1CSC2(C(=O)N3CCCc4cccc2c43)N1c1cccc(C(F)(F)F)c1 (stereo not given)	-18	30*	50*	-2	-32	-12
CCC(=O)N1CCC1(C)C(=O)Nc1ccc(OC)c(OC)c1 (stereo not given)	6	17	-5	1	8	4
CC(C)(C)[C@H]1C=C(C(=O)N2CCN(Cc3ccc4c(c3)OCO4)CC2)O[C@@H](OCCCCO)C1	20*	-24	-2	1	4	5
CC(=NNc1nc2ccccc2o1)c1ncccn1	-20	51*	58*	6	-1	6
CC(=O)c1ccc(NC(=O)Nc2ccc(Cl)cc2)cc1	-21	24	6	28	-14	10
CCCCc1ccc(NC(=O)CSc2nc3ncccc3[nH]2)cc1	-10	9	33*	21	-11	5
CCCCNC(=O)c1cnc(Cc2c[nH]c3ccccc23)c(I)c1	-3	-2	-26	8	1	-1
CCOc1ccc(-n2c(=S)sc3c(=O)[nH]c(SCC(=O)NC4CCCCC4)nc32)cc1	2	-6	-5	0	2	1
COc1cccc(NC(=O)C2(C)CCN2C(=O)Cc2cccc3ccccc23)c1 (stereo not given)	-3	1	-10	7	1	-1
Cc1ccc(C)n1-c1ccc(C(=O)NCc2ccncc2)cc1	-7	-1	-2	2	11	-3
Brc1ccc(-c2c[n+]3c(n2-c2ccccc2)SCC3)cc1	2	6	54*	0	-16	-18
